Reference: publication PMC2229406 (The Journal of General Physiology, 1998)
Values joined by “and” are separate entries in the source; they are usually repeats but may differ in a detail not shown here. Identical values can stand only once. Like-named read-outs stand apart in the source and are kept apart here.

What was measured:
[1] = tested on: sheep cardiac ryanodine receptor (RyR) channel; type: biochemical
Procedure, shortened: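 CHAPS-solubilized RyR from sheep ventricular heavy SR (30/40% sucrose interface) was reconstituted into liposomes and fused into phosphatidylethanolamine/n-decane bilayers. Both chambers held 610 mM K+, 20 mM HEPES pH 7.4 and 10 μM contaminant Ca2+, with 100 μM EMD 41000 cis. Single channels only, at 21 ± 2°C. Ryanoid added cytosolically; steady-state runs ≥6 min at +40 mV. Pmod = modified/(modified+unmodified) time; single-site nonlinear regression; mean ± SEM.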

[2] = tested on: sheep cardiac ryanodine receptor (RyR) channel; conditions: ref Tinker et al., 1996, cited from earlier work
[3] = +40 mV, 500 nM cytosolic, 20 min recording, single exponential fit

Molecule: 21-amino-9α-hydroxy-ryanodine
- mean P o ± SEM in unmodified periods ([1]; 50 nM ryanoid, +40 mV, n = 5): 0.62 ± 0.15
- mean P o ± SEM in unmodified periods ([1]; 100 nM ryanoid, +40 mV, n = 5): 0.71 ± 0.16
- mean P o ± SEM in unmodified periods ([1]; 300 nM ryanoid, +40 mV, n = 5): 0.70 ± 0.16
- modification of channel function, luminal addition ([1]; 500 nM at the luminal face, +60 or −60 mV, n = 6): no modification of gating or conductance
- total valency / total voltage dependence (z on + z off) ([1]; 500 nM cytosolic): 1.98 and 2
- interaction with the channel at −60 mV ([1]; 500 nM cytosolic, −60 mV): no discernible modified-conductance events
- mean P o ± SEM in unmodified periods ([1]; 500 nM ryanoid, +40 mV, n = 5): 0.56 ± 0.16
- k on, intercept of regression line vs P o ([1]; 700 nM cytosolic, +40 mV): 0.02 ± 0.02 s⁻¹
- k on, slope vs P o ([1]; 700 nM cytosolic, +40 mV, range P o = 0–1): 0.97 ± 0.05 s⁻¹
- mean P o ± SEM in unmodified periods ([1]; 700 nM ryanoid, +40 mV, n = 4): 0.73 ± 0.15
- mean P o ± SEM in unmodified periods ([1]; 900 nM ryanoid, +40 mV, n = 4): 0.73 ± 0.15
- mean dwell time in the modified state (τmod) [1, 3]: 4.21 s
- mean dwell time in the unmodified state (τunmod) [1, 3]: 0.95 s
- K d from P mod vs concentration ([1]; +40 mV, 50-900 nM cytosolic, single-site binding scheme, nonlinear regression): 105 nM
- apparent rate constant for dissociation, mean value ([1]; +40 mV, independent of concentration): 0.24 ± 0.01 s⁻¹
- z, voltage dependence of occurrence of the modified state ([1]; Boltzmann fit of P mod vs holding potential, 500 nM cytosolic): 2.16
- Hill slope ([1]; P mod vs concentration, +40 mV): 0.99
- slope of ln(rate constant) vs ln(concentration) ([1]; association, +40 mV): 0.975
- modified conductance ([1]; cursors at center of noise, 610 mM K+, SEM, n = 14): 354 ± 6 pS
- mean fractional conductance ± SEM ([1]; holding potential 20 mV, n = 10): 0.438 ± 0.004
- mean fractional conductance ± SEM ([1]; holding potential 40 mV, n = 10): 0.440 ± 0.003
- mean fractional conductance ± SEM ([1]; holding potential 60 mV, n = 10): 0.462 ± 0.003
- mean P o ± SEM in unmodified periods ([1]; holding potential +20 mV, 500 nM ryanoid, n = 7): 0.65 ± 0.09
- mean P o ± SEM in unmodified periods ([1]; holding potential +40 mV, 500 nM ryanoid, n = 7): 0.69 ± 0.09
- mean P o ± SEM in unmodified periods ([1]; holding potential +60 mV, 500 nM ryanoid, n = 7): 0.45 ± 0.06
- mean P o ± SEM in unmodified periods ([1]; holding potential −20 mV, 500 nM ryanoid, n = 6): 0.62 ± 0.15
- mean fractional conductance ± SEM ([1]; holding potential −20 mV, n = 10): 0.437 ± 0.005
- mean P o ± SEM in unmodified periods ([1]; holding potential −40 mV, 500 nM ryanoid, n = 5): 0.73 ± 0.13
- mean fractional conductance ± SEM ([1]; holding potential −40 mV, n = 6): 0.442 ± 0.002
- mean P o ± SEM in unmodified periods ([1]; holding potential −60 mV, 500 nM ryanoid, n = 5): 0.78 ± 0.17
- fractional conductance ([1]; modified conductance as proportion of unmodified conductance (813 pS)): 0.44
- Kd ([1]; read-out: apparent K d derived from the rate constants, +40 mV): 111 nM
- z off ([1]; slope of ln(K off) vs holding potential, 500 nM cytosolic): 0.87
- z on ([1]; slope of ln(K on) vs holding potential, 500 nM cytosolic): 1.11

Molecule: CC(C)[C@@]1(O)[C@@H](O)[C@@]2(O)[C@@]3(C)C[C@]4(O)O[C@@]5([C@H](O)[C@@H](C)CC[C@]35O)[C@@]2(O)[C@]14C [ryanodol]
- voltage dependence of channel modification ([2]; +60 vs −60 mV): more likely to occur and are longer lasting at a holding potential of +60 than −60 mV
- amplitude of reduced conductance state, of the normal unmodified conductance [2]: ~70%
